Most compounds without a hit are left out; they make up all but 1.8% or so of the library.
ARNT-TACC3 inh = disruptors of ARNT/TACC3 protein interaction, primary screen, biochemical, AlphaScreen, single concentration; 390,000 compounds, 0.66% hits; AID 623870, 2012; inhibition, % at 9.99 µM; Transforming acidic coiled-coil-containing protein 3 (Homo sapiens), Q9Y6A5; AlphaScreen His-ARNT PAS-B/GST-TACC3 binding, luminescence; TACC3 fragment carries E629A point mutation;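 active = mean inhibition of replicates at least 50% and at least half of replicates each reaching 50%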;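 note: 0% = complete ARNT plus TACC3 wells and 100% = ARNT alone without TACC3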
SIAE inh = human SIAE inhibitors, primary screen, biochemical, fluorescence polarization, FP-Rh probe, 1536-well HTS; 370,000 compounds, 0.69% hits; Sialate O-acetylesterase (Homo sapiens), Q9HAT2; SIAE FP-Rh probe binding; inhibition, % at 9.66 µM;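 active = inhibition above a cutoff: mean of compounds within the control limits plus 3 SD of those, cut at about 17% in these data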;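 note: 0% = plate median of compound wells and 100% = probe without SIAE protein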
Target sequence (Q9HAT2 whole entry, looked up): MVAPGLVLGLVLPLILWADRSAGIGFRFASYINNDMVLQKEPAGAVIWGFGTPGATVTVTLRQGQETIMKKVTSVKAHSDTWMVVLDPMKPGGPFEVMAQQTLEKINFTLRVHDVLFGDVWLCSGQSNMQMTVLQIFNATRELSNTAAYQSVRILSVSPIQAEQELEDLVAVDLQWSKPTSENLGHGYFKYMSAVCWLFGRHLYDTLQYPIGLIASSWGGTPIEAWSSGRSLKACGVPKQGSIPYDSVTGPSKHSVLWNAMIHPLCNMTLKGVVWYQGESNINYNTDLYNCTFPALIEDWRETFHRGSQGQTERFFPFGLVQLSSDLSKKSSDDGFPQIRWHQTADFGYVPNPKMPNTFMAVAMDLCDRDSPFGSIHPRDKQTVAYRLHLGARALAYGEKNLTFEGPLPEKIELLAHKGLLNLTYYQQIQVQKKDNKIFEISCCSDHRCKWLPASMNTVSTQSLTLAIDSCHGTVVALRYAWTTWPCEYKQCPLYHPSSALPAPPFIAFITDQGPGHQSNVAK
HTRA1 inh = HTRA1 serine protease inhibitors, primary screen, biochemical, fluorescence polarization, HTS | recombinant HTRA1, FP-rhodamine activity-based probe | inhibition, % at 5.96 µM | AID 504803, 2011 | Q92743 | 340,000 compounds, 0.5% hits; in the data active = inhibition above about 36%;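 note: 0% = enzyme with DMSO and 100% = wells lacking enzyme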
ABHD4 inh = ABHD4 inhibitors, primary screen, biochemical, fluorescence polarization, mouse | (Lyso)-N-acylphosphatidylethanolamine lipase (Mus musculus), Q8VD66 | purified mABHD4, FP-Rh probe fluorescence polarization | inhibition, % at 8.92 µM | 370,000 compounds, 0.54% hits;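 active = inhibition exceeding the mean over every tested compound plus 3 SD, cut at about 30% in these data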;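 note: 0% = plate median of compound wells and 100% = S159A mutant with DMSO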
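Assay system: wild-type mouse ABHD4 protein; compound: single nominal dose of 8.92 µM, 0.89% DMSO final; schedule: 45 min + 60 min at 25 °C; measured by: FP readout, ex 525 nm / em 598 nm; evaluation: % inhibition of FP-Rh probe binding versus controls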
TCR-CD3 inh = inhibitors of human TCR-CD3 interaction, primary screen, biochemical, fluorescence, TAMRA-labeled TCR probe; 360,000 compounds, 0.37% hits; inhibition, % at 9.4 µM; AID 651800, 2012; in the data active = inhibition above about 19%;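 note: recombinant mutant TCR 2C K166C tagged with TAMRA read by polarization; 0% = receptor in buffer alone and 100% = receptor with positive control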
AlphaScreen ctr = AlphaScreen signal interference compounds, dose response, artefact control for ARNT-TACC3 interaction inhibitor project, biochemical, luminescence, cherry-pick. shares compounds with ARNT-TACC3 inh. His-ARNT PASB-GST AlphaScreen artifact counter-screen. AC50, µM (series often up to 68 µM), without a hit: at the top dose activity change, negative = signal decrease. 1,200 compounds, 50% hits. AID 651705, 2012;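 active = every separate test run was called active for a drop in luminescence, with AC50 within twice the top valid dose, actives reach about 71 µM in these data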
An asterisk follows results filed as active; · = no result shown.

SMILES	ARNT-TACC3 inh	SIAE inh	HTRA1 inh	ABHD4 inh	TCR-CD3 inh	AlphaScreen ctr
COc1cc(CNCc2ccccn2)ccc1OCc1c(Cl)cccc1Cl	56.4*	1.2	30.1	1.7	-3.3	-35.8%
COc1cc(CNCc2ccccn2)ccc1OCc1cccc(Cl)c1	53.2*	7.1	19.0	11.7	-0.9	-30.9%
CC1CN(Cc2ccc(O)c3ncccc23)CC(C)O1 (stereo unspecified)	·	·	·	·	·	4.69µM*
C[C@H]1CN([C@@H](C)CO)C(=O)c2cc(N(C)C)ccc2O[C@@H]1CN(C)Cc1ccc(-c2ccccc2)cc1	16.4	·	·	·	·	·
Cc1noc(C)c1NC(=O)Nc1cccc2c1O[C@@H](CN(C)Cc1ccccc1)[C@@H](C)CN([C@H](C)CO)C2=O	-4.0	·	·	·	·	·
Cc1[nH]c(C)c2c(=O)n(Cc3ccccc3Cl)ncc12	·	8.4	·	7.2	-0.5	·
c1ccc(CNc2nc(-c3ccccn3)nnc2-c2ccccc2)cc1	·	·	·	·	·	0.786µM*
C[C@H](CO)N1C[C@H](C)[C@H](CN(C)C(=O)Cc2ccncc2)Oc2ncc(C3=CCCCC3)cc2C1=O	8.2	·	·	·	·	·
CC1(C)CC(=O)C=C(Nc2ccccc2N)C1	50.6*	2.8	-15.0	1.0	3.2	6.5%
O=S(=O)(N[C@@H]1CC[C@H](CCn2cc(Cc3ccccc3)nn2)O[C@H]1CO)c1ccccc1F	0.3	·	·	·	·	·
COc1ccc(C(=O)Nc2nc(CC(=O)NCCc3ccccc3)cs2)cc1	-1.0	-1.3	-9.8	-4.8	4.5	·
Cc1ccccc1S(=O)(=O)NCC[C@@H]1CC[C@@H](NC(=O)C2CCCCC2)[C@H](CO)O1	-14.5	·	·	·	·	·
COc1cc(CCNc2ccc3nnc(-c4ccccc4)n3n2)cc(OC)c1OC	55.8*	-10.9	-6.5	-5.2	-7.7	68.5µM*
CC(C)c1cn(CC[C@H]2CC[C@@H](NC(=O)C3CCCC3)[C@H](CO)O2)nn1	-1.9	·	·	·	·	·
Cc1ccc(N2C(=O)c3cccc4c(C(=O)O)ccc(c34)C2=O)cc1	·	-4.3	·	-1.0	-2.5	·
N#Cc1cc2ccc(N3CCOCC3)cc2cc1C#N	28.8*	0.0	17.5	4.1	0.3	-15.6%
COc1ccc(C(=O)OCC(=O)c2ccc3c(c2)NC(=O)CO3)cc1OC	-0.6	-9.1	0.7	-0.3	0.2	·
Nc1nc(CN2CCN(Cc3ccccc3)CC2)nc(Nc2ccc3c(c2)OCCO3)n1	59.9*	-2.5	0.3	2.6	3.5	-24.1%
O=C(NCCCn1ccnc1)C(=O)NCC(c1ccco1)N1CCN(c2ccc(F)cc2)CC1 (stereo unspecified)	58.8*	1.5	2.8	-9.4	-0.8	-14.8%
C[C@@H](Nc1nc(-c2ccccn2)nnc1-c1ccccc1)c1ccccc1	·	·	·	·	·	2.38µM*
Cc1c(C)n(CCc2ccccc2)c2ncnc(NN)c12	-2.0	1.0	0.3	3.1	-5.1	·
CC(C)NC(=O)Nc1ccc2c(c1)C(=O)N([C@@H](C)CO)C[C@H](C)[C@@H](CN(C)C(=O)c1ccncc1)OCCCC[C@H](C)O2	0.5	·	·	·	·	·
O=C(NCCCn1ccnc1)C(=O)NCC(c1ccco1)N1CCN(c2ccccc2)CC1 (stereo unspecified)	44.7*	4.0	2.1	-2.2	8.0	-13.2%
c1ccc(-c2nnc(-c3ccccn3)nc2NCCCN2CCOCC2)cc1	·	·	·	·	·	1.1µM*
COc1cc(O)c2c(c1)OC(c1ccc(O)cc1)CC2=O (stereo unspecified)	-10.5	1.6	-10.1	-6.6	7.7	·
SMILES	ARNT-TACC3 inh	SIAE inh	HTRA1 inh	ABHD4 inh	TCR-CD3 inh	AlphaScreen ctr
Cc1ccc(N(C)C)cc1	·	3.9	·	-2.2	-0.1	·
CCCC#Cc1cnc2c(c1)C(=O)N([C@H](C)CO)C[C@@H](C)[C@H](CN(C)C(=O)Nc1c(C)noc1C)O2	-7.5	·	·	·	·	·
COc1ccc(OC)c(/C=N/NC(=O)c2cc3c(OC)cc(OC)cc3[nH]2)c1	-3.6	7.0	-6.5	3.2	3.3	·
COc1ccc(NC(C)=O)cc1S(=O)(=O)Nc1ccccc1C(=O)NCCc1ccccc1	-10.5	-12.4	-3.2	-4.9	1.1	·
COc1cc(CNCc2ccccn2)ccc1OCc1ccc(Cl)cc1	52.7*	1.3	10.5	10.2	0.6	-30.0%
c1ccc(-c2nnc(-c3ccccn3)nc2N2CCC(N3CCOCC3)CC2)cc1	·	·	·	·	·	0.921µM*
CO[C@H]1CN(C)C(=O)c2cc(NC(=O)NC(C)C)ccc2OC[C@@H](C)N(C(=O)C2CCC2)C[C@@H]1C	-1.9	·	·	·	·	·
COc1cc(C(=O)NCc2nnc(SCC(=O)Nc3nccs3)o2)cc(OC)c1OC	69.5*	-0.4	2.1	1.2	-6.6	-15.1%
c1ccc(-c2cccc(CNc3nc(-c4ccccn4)nnc3-c3ccccc3)c2)cc1	·	-8.6	·	3.8	·	7.09µM*
c1ccc(-c2nnc(-c3ccccn3)nc2N2CCN(c3ccncc3)CC2)cc1	·	·	·	·	·	2.14µM*
C[C@@H]1CN([C@@H](C)CO)C(=O)CCCn2cc(nn2)CO[C@@H]1CN(C)S(=O)(=O)c1ccc(F)cc1	2.2	·	·	·	·	·
O=C(c1cccnc1)N1C[C@@H]2[C@H](c3ccccc31)[C@H](CO)N2C(=O)CN1CCOCC1	-1.0	·	·	·	·	·
O=c1[nH][nH]c(=O)c2nc(Nc3ccccc3)ncc12	69.3*	2.9	4.0	1.4	-0.5	-16.9%
O=S(=O)(N[C@@H]1CCCN(Cc2ccc(OCCO)cc2)C1)c1cccc2cccnc12	80.3*	·	·	·	·	24.3µM*
COc1ccc(NC(=O)Nc2ccc3c(c2)C(=O)N([C@H](C)CO)C[C@H](C)[C@H](CN(C)S(=O)(=O)c2ccc(OC)cc2)OCCCC[C@H](C)O3)cc1	-18.8	·	·	·	·	·
OCCCNc1nc(-c2ccccn2)nnc1-c1ccccc1	·	·	·	·	·	1.2µM*
COc1cccc(CNc2nc(-c3ccccn3)nnc2-c2ccccc2)c1	·	·	·	·	·	1.64µM*
c1ccc(-c2nnc(-c3ccccn3)nc2N2CCC(c3ccccc3)C2)cc1 (stereo unspecified)	·	·	·	·	·	4.76µM*
Oc1ccc(CNC2Cc3ccccc3C2)c2cccnc12	·	·	·	·	·	2.41µM*
O=C1NCCCc2c1oc1ccc(O)cc21	·	5.1	-3.2	-5.4	-2.1	·
COc1ccc(Nc2nc(N)nc(CN3CCOCC3)n2)cc1	39.6*	-4.1	13.1	4.1	-0.4	-0.5%
Oc1ccc(/C=N/Nc2ncc(Br)cn2)c(O)c1	56.9*	0.7	3.3	15.5	10.1	30µM*
CC1(C)Cc2c(sc3nc4n(-c5ccccc5)c(=O)c(CCC(=O)O)nn4c(=O)c23)CO1	57.4*	-10.8	0.4	10.8	0.3	-8.2%
c1ccc(-c2nnc(-c3ccccn3)nc2NCC2CCOCC2)cc1	·	·	·	·	·	1.13µM*
c1ccc(CCNc2nc(-c3ccccn3)nnc2-c2ccccc2)cc1	·	·	·	·	·	2.48µM*
